From ChEMBL document CHEMBL1134579, “Design and biological activity of (S)-4-(5-([1-(3-chlorobenzyl)-2-oxopyrrolidin-3-ylamino]methyl)imidazol-1-ylmethyl)benzonitrile, a 3-aminopyrrolidinone farnesyltransferase inhibitor with excellent cell potency” (J Med Chem, 2001)

How the values were obtained:
[1] = target: Protein farnesyltransferase (Rattus norvegicus); test: Concentration required to displace 50% of a potent radiolabeled FTI from farnesyl transferase in cultured H-ras-transformed Rat1 cells
[2] = target: Protein farnesyltransferase (Homo sapiens, UniProt P49354+P49356); test: In vitro inhibition of farnesyl transferase using purified recombinant human enzyme; format: protein-complex assay
How it was run: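 Purified recombinant human FTase with [1-³H]FPP and a recombinant protein substrate carrying the K-Ras C-terminus (CVIM). Labeled farnesyl incorporation measured by acid precipitation of total protein and scintillation counting. Final methanol or DMSO 0.5 vol %. Mostly run at least twice; SD given for n≥3.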

[3] = target: Geranylgeranyl transferase type-1 subunit beta (Homo sapiens, UniProt P53609); test: Inhibitory concentration of geranylgeranyl-protein transferase type I
[4] = target: Voltage-gated inwardly rectifying potassium channel KCNH2 (Homo sapiens, UniProt Q12809)
Sequence of Voltage-gated inwardly rectifying potassium channel KCNH2 (Q12809 whole entry): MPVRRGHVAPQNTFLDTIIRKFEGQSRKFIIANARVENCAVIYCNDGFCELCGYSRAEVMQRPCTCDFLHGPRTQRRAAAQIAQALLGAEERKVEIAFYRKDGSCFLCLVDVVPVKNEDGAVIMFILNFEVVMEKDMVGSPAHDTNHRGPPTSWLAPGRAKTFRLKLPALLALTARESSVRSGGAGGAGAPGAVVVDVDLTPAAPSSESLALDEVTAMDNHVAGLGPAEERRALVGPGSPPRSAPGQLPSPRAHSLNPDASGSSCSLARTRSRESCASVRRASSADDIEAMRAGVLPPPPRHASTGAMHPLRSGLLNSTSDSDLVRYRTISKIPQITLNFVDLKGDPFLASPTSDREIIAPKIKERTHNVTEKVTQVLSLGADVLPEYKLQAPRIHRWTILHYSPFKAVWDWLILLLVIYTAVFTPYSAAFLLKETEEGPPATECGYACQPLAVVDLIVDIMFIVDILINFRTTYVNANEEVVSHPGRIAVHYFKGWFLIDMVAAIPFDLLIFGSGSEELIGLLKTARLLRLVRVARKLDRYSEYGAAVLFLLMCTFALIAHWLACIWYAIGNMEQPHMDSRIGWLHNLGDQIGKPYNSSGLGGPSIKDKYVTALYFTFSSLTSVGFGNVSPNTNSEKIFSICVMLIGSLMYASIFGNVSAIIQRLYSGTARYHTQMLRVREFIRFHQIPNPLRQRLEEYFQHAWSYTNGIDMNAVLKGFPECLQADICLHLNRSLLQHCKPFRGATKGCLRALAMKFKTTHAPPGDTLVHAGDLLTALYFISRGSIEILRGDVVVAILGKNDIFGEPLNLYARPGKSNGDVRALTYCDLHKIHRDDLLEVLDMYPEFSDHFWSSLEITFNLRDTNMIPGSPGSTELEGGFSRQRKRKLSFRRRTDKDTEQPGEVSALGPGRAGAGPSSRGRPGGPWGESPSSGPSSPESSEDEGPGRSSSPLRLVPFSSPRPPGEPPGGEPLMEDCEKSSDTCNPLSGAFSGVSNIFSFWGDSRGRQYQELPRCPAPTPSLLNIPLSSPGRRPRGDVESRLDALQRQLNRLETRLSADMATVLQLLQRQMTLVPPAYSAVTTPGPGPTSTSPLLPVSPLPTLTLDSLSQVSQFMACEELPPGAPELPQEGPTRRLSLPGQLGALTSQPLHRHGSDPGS

Sequence of Geranylgeranyl transferase type-1 subunit beta (P53609 whole entry): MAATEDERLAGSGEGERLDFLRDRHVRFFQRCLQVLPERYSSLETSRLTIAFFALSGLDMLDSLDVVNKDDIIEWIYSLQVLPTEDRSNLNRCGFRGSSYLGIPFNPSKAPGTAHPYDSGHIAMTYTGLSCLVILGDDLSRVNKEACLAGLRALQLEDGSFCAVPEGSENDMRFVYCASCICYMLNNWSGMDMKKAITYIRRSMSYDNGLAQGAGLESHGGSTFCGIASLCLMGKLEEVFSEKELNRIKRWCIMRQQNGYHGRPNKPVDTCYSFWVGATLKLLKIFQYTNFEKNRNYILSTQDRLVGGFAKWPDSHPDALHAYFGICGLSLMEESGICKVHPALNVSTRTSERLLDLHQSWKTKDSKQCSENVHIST

SMILES: N#Cc1ccc(Cn2cncc2CN[C@H]2CCN(Cc3ccccc3Cl)C2=O)cc1
- IC50 [1]: 2.7 nM
- IC50 [2]: 5.2 nM
- IC50 [3]: 11000 nM

SMILES: N#Cc1ccc(Cn2cncc2CCN[C@H]2CCN(Cc3ccccc3)C2=O)cc1
- IC50 [2]: 270 nM
- IC50 [3]: 7400 nM

SMILES: N#Cc1ccc(Cn2cncc2CN[C@H]2CCN(Cc3cccc(Cl)c3)C2=O)cc1
- IC50 [3]: 3400 nM

SMILES: N#Cc1ccc(Cn2cncc2CCN[C@@H]2CCN(CCc3ccccc3)C2=O)cc1
- IC50 [2]: 380 nM
- IC50 [3]: 1500 nM

SMILES: N#Cc1ccc(Cn2cncc2CN(Cc2cccnc2)[C@H]2CCN(Cc3ccccc3)C2=O)cc1
- IC50 [3]: > 50000 nM

SMILES: N#Cc1ccc(Cn2cncc2CN[C@H]2CCN(C(=O)c3cccc(Cl)c3)C2)cc1
- IC50 [1]: 67 nM
- IC50 [2]: 27 nM
- IC50 [3]: 11000 nM
- IC50 [4]: 5800 nM

SMILES: N#Cc1ccc(Cn2cncc2CCN[C@@H]2CCN(c3ccccc3)C2=O)cc1
- IC50 [2]: 120 nM
- IC50 [3]: 16000 nM

SMILES: N#Cc1ccc(Cn2cncc2CCN[C@H]2CCN(CCc3ccccc3)C2=O)cc1
- IC50 [2]: 240 nM
- IC50 [3]: 2800 nM

SMILES: N#Cc1ccc(Cn2cncc2CN[C@H]2CCN(C(=O)c3ccc[nH]c3=O)C2)cc1
- IC50 [2]: 6800 nM
- IC50 [3]: > 50000 nM

SMILES: N#Cc1ccc(Cn2cncc2CN[C@H]2CCN(c3ccccc3Cl)C2=O)cc1
- IC50 [1]: 14 nM
- IC50 [2]: 1.5 nM
- IC50 [3]: 42000 nM

SMILES: N#Cc1ccc(Cn2cncc2CN[C@H]2CCN(c3ccccn3)C2=O)cc1
- IC50 [2]: 370 nM
- IC50 [3]: 36000 nM

SMILES: CSc1ncccc1C(=O)N1CC[C@H](NCc2cncn2Cc2ccc(C#N)cc2)C1
- IC50 [3]: 28000 nM

SMILES: N#Cc1ccc(Cn2cncc2CN(Cc2ccccc2)[C@H]2CCN(Cc3ccccc3)C2=O)cc1
- IC50 [2]: 67 nM
- IC50 [3]: 20000 nM

SMILES: N#Cc1ccc(Cn2cncc2CN[C@H]2CCN(c3ccc(Cl)cc3)C2=O)cc1
- IC50 [1]: 30 nM
- IC50 [2]: 21 nM
- IC50 [3]: 11000 nM

SMILES: N#Cc1ccc(Cn2cncc2CN[C@H]2CCN(C(=O)c3ccccc3Cl)C2)cc1
- IC50 [2]: 65 nM
- IC50 [3]: 19000 nM

SMILES: N#Cc1ccc(Cn2cncc2CN(CCCc2ccccc2)[C@H]2CCN(Cc3cccc(Cl)c3)C2=O)cc1
- IC50 [3]: 6500 nM

SMILES: N#Cc1ccc(Cn2cncc2CN[C@@H]2CCN(Cc3ccccc3)C2=O)cc1
- IC50 [3]: 46000 nM

SMILES: N#Cc1ccc(Cn2cncc2CN[C@H]2CCN(Cc3ccc(Cl)cc3)C2=O)cc1
- IC50 [1]: 53 nM
- IC50 [2]: 25 nM
- IC50 [3]: 15000 nM

SMILES: CC(C)(C)OC(=O)NCCCN(Cc1cncn1Cc1ccc(C#N)cc1)[C@H]1CCN(Cc2ccccc2)C1=O
- IC50 [3]: 3600 nM

SMILES: N#Cc1ccc(Cn2cncc2CN[C@H]2CCN(c3cccnc3)C2=O)cc1
- IC50 [1]: 240 nM
- IC50 [2]: 85 nM
- IC50 [3]: > 20000 nM

SMILES: N#Cc1ccc(Cn2cncc2CN(CCCN)[C@H]2CCN(Cc3cccc(Cl)c3)C2=O)cc1
- IC50 [1]: 150 nM
- IC50 [2]: 7.5 nM
- IC50 [3]: > 50000 nM
- IC50 [4]: 480 nM

SMILES: CCCN(Cc1cncn1Cc1ccc(C#N)cc1)[C@H]1CCN(Cc2ccccc2)C1=O
- IC50 [1]: 36 nM
- IC50 [2]: 59 nM

SMILES: N#Cc1ccc(Cn2cncc2CN(CCCc2ccccc2)[C@H]2CCN(Cc3ccccc3)C2=O)cc1
- IC50 [3]: 12000 nM

SMILES: N#Cc1ccc(Cn2cncc2CN[C@@H]2CCN(CCc3ccccc3)C2=O)cc1
- IC50 [2]: 250 nM
- IC50 [3]: 31000 nM

SMILES: N#Cc1ccc(Cn2cncc2CCN[C@@H]2CCN(Cc3ccccc3)C2=O)cc1
- IC50 [2]: 250 nM
- IC50 [3]: 11000 nM

SMILES: N#Cc1ccc(Cn2cncc2CN[C@H]2CCN(C(=O)c3cccnc3)C2)cc1
- IC50 [2]: 2000 nM
- IC50 [3]: > 50000 nM

SMILES: N#Cc1ccc(Cn2cncc2CN(CCCN)[C@H]2CCN(Cc3ccccc3)C2=O)cc1
- IC50 [3]: > 50000 nM

SMILES: N#Cc1ccc(Cn2cncc2CN[C@H]2CCN(CCc3ccccc3)C2=O)cc1
- IC50 [2]: 230 nM
- IC50 [3]: 48000 nM

SMILES: CCSc1ncccc1C(=O)N1CC[C@H](NCc2cncn2Cc2ccc(C#N)cc2)C1
- IC50 [1]: 6.2 nM
- IC50 [2]: 4.8 nM
- IC50 [3]: ~5100 nM
- IC50 [4]: 14000 nM

SMILES: N#Cc1ccc(Cn2cncc2CN[C@H]2CCN(C(=O)c3cncc(Br)c3)C2)cc1
- IC50 [1]: 49 nM
- IC50 [2]: 43 nM
- IC50 [3]: 41000 nM
- IC50 [4]: 6000 nM

SMILES: N#Cc1ccc(Cn2cncc2CN[C@H]2CCN(C(=O)c3cccnc3N)C2)cc1
- IC50 [2]: 980 nM
- IC50 [3]: > 50000 nM
- IC50 [4]: > 50000 nM

SMILES: N#Cc1ccc(Cn2cncc2CN[C@H]2CCN(c3cccc4ncccc34)C2=O)cc1
- IC50 [3]: > 20000 nM

SMILES: N#Cc1ccc(Cn2cncc2CN[C@H]2CCN(C(=O)c3ccc(Cl)cc3)C2)cc1
- IC50 [1]: 70 nM
- IC50 [2]: 89 nM
- IC50 [3]: 19000 nM

SMILES: N#Cc1ccc(Cn2cncc2CN(CCN2CCOCC2)[C@H]2CCN(Cc3cccc(Cl)c3)C2=O)cc1
- IC50 [3]: 12000 nM

SMILES: N#Cc1ccc(Cn2cncc2CN[C@H]2CCN(C(=O)c3cccc4ccccc34)C2)cc1
- IC50 [1]: 330 nM
- IC50 [2]: 11 nM
- IC50 [3]: 880 nM

SMILES: CC(C)(C)OC(=O)NCCCN(Cc1cncn1Cc1ccc(C#N)cc1)[C@H]1CCN(Cc2cccc(Cl)c2)C1=O
- IC50 [1]: 1.1 nM
- IC50 [2]: 1.3 nM
- IC50 [3]: 2700 nM
- IC50 [4]: 110 nM

SMILES: N#Cc1ccc(Cn2cncc2CN(CCN2CCNCC2)[C@H]2CCN(Cc3cccc(Cl)c3)C2=O)cc1
- IC50 [3]: > 50000 nM

SMILES: COc1ncccc1C(=O)N1CC[C@H](NCc2cncn2Cc2ccc(C#N)cc2)C1
- IC50 [2]: 150 nM
- IC50 [3]: > 50000 nM

SMILES: N#Cc1ccc(Cn2cncc2CCN[C@H]2CCN(c3ccccc3)C2=O)cc1
- IC50 [1]: 150 nM
- IC50 [2]: 280 nM
- IC50 [3]: 14000 nM

SMILES: N#Cc1ccc(Cn2cncc2CN[C@H]2CCN(c3ccncc3)C2=O)cc1
- IC50 [1]: 200 nM
- IC50 [2]: 43 nM
- IC50 [3]: > 20000 nM

SMILES: N#Cc1ccc(Cn2cncc2CN[C@H]2CCN(c3cccc(Cl)c3)C2=O)cc1
- IC50 [1]: 30 nM
- IC50 [2]: 8.4 nM
- IC50 [3]: 6500 nM

SMILES: Cc1ncccc1C(=O)N1CC[C@H](NCc2cncn2Cc2ccc(C#N)cc2)C1
- IC50 [1]: 610 nM
- IC50 [2]: 100 nM
- IC50 [3]: > 50000 nM
- IC50 [4]: > 10000 nM

SMILES: N#Cc1ccc(Cn2cncc2CN(CCc2ccccc2)[C@H]2CCN(Cc3ccccc3)C2=O)cc1
- IC50 [1]: 460 nM
- IC50 [2]: 51 nM
- IC50 [3]: 15000 nM

SMILES: N#Cc1ccc(Cn2cncc2CN[C@@H]2CCN(c3ccccc3)C2=O)cc1
- IC50 [2]: 200 nM
- IC50 [3]: 41000 nM

SMILES: N#Cc1ccc(Cn2cncc2CN(CCCCc2ccccc2)[C@H]2CCN(Cc3ccccc3)C2=O)cc1
- IC50 [1]: 310 nM
- IC50 [2]: 42 nM
- IC50 [3]: 4600 nM

SMILES: N#Cc1ccc(Cn2cncc2CN[C@H]2CCN(Cc3ccccc3)C2=O)cc1
- IC50 [3]: 40000 nM
- IC50 [4]: 7200 nM

SMILES: N#Cc1ccc(Cn2cncc2CN[C@H]2CCN(C(=O)c3cccnc3S)C2)cc1
- IC50 [2]: 2900 nM
- IC50 [3]: > 50000 nM
- IC50 [4]: 11000 nM

SMILES: N#Cc1ccc(Cn2cncc2CN[C@H]2CCN(C(=O)c3ccccc3)C2)cc1
- IC50 [2]: 110 nM
- IC50 [3]: 24000 nM

SMILES: N#Cc1ccc(Cn2cncc2CN[C@H]2CCN(c3ccccc3)C2=O)cc1
- IC50 [1]: 27 nM
- IC50 [2]: 74 nM
- IC50 [3]: 46000 nM
